High-throughput results (PubChem BioAssay)
Hits are enriched below; roughly 5% of the tested compounds scored in any of these assays.
Beta apoptosis – beta cell apoptosis inhibition; INS-1E cytokine-induced death, ATP luminescence, 48 h; percent of positive-control rescue, neutral wells zero; 300,000 tested, 0.8% active; protection from apoptosis, % (no concentration beside the values);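 active means Every replicate reaches about 75%, or at least half do and their mean reaches it too, limit read from the data; inconclusive means At least half of replicates reach the limit but their mean does not; inactive means Under half of replicates reach the limit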;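 further: higher means more ATP so stronger rescue from cytokine killing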
T cruzi repl – blocks replication of Trypanosoma cruzi; T. cruzi beta-gal in NIH3T3, luminescence, 90 h; inhibition, % (test concentration not listed); 300,000 tested, 1.4% active; AID 1885;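 active means mean inhibition across valid replicates above about 55%, limit read from the data; inconclusive means mean below that limit but half or more replicates reach it; inactive means mean below it, under half of replicates reach it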;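 further: signal also drops with host cell toxicity which is not excluded here; higher percent means less beta-gal luminescence so fewer parasites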
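Assay system: NIH/3T3 fibroblasts plus reporter T. cruzi. Amount: NIH/3T3 cells, 5,000 per well. Buffer or medium: DMEM, 2% fetal bovine serum. Doses: compound pinned at 50 nL/well, DMSO. Schedule: ≥90 h infection period, 3 h prior cell attachment. Signal: luminescent β-galactosidase signal after 60 min lysis. Read-out: parasite load inhibition, %.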
XBP1 UPR activ – adaptive UPR (XBP1) activation | CHO-XBP1 luciferase reporter, IRE1-XBP1 UPR activation, luminescence; percent of tunicamycin response, DMSO as zero | activation, % at 20 µM | 330,000 tested, 0.33% active;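 active means versus positive control, 20 µM dose yields 30% or more activation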
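Test system: CHO-XBP1 luciferase reporter cells | Buffer or medium: Serum-containing F12 medium, 10% FBS | Schedule: 6 h compound exposure at 37 °C, 5% CO2 | Detection: Steady-Glo luciferase glow luminescence, 10 min after reagent addition | Read-out basis: Activation, % of tunicamycin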
CSC inhib – blocks cancer stem cells; 300,000 tested, 1.1% active; cancer stem cell-like cells viability, luminescence; inhibition, % at 7.5 µM; AID 2717; in the data active means inhibition above about 75%; inconclusive means no clear call, values can overlap the other calls; tested in HMLE shEcad cells
UPR CHOP act – activators of apoptotic arm of unfolded protein response (CHOP) | activation, % at 10 µM | CHO-CHOP luciferase reporter, UPR activation, luminescence; percent of tunicamycin response over DMSO baseline | 330,000 tested, 0.34% active | AID 449763;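 active means at 10 µM dose, activation of 40% or more, normalized to positive control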
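Dosing – one dose, 10 µM in 0.5% DMSO · System – CHO-CHOP cells, stable luciferase reporter of PERK-eIF2a-CHOP signalling · Input – 500 cells/well · Control set – tunicamycin 10 µg/mL final as positive, DMSO-only wells as negative · Timing – 6 h compound treatment, 37 °C · Measure – % activation vs tunicamycin · Technique – luminescence read with Steady-Glo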
Mdm2 MdmX PPI – inhibitors of human Mdm2/MdmX interaction. SaOS-2 split-luciferase Mdm2/MdmX complementation, luminescence. 330,000 tested, 3% active. inhibition, % at 8 µM. O15151+Q00987;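 active means inhibition of at least 50% at 8 µM in the primary screen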
CHOP UPR conf – apoptotic UPR (CHOP) activation, confirmed; shares compounds with UPR CHOP act; CHO-CHOP cells, CHOP-luciferase reporter luminescence; percent of tunicamycin response, DMSO as zero; activation, % at 10 µM; 1,000 tested, 64% active; AID 463112; in the data active means activation above about 33%
UPR XBP1 confirm – confirmation of adaptive unfolded protein response (XBP1) activators; shares compounds with XBP1 UPR activ; CHO-XBP1 IRE1-XBP1 luciferase reporter, luminescence; activation, % at 20 µM; 1,000 tested, 63% active; AID 485299;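 active means reporter signal at least 30% of the positive control's activation in two or more of four replicate wells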
Mdm2-MdmX conf – human Mdm2/MdmX binding inhibition, confirmed | inhibition, % at 8 µM | 10,000 tested, 55% active | luminescent assay | shares compounds with Mdm2 MdmX PPI | AID 489028; in the data active means inhibition above about 40%
FLuc counter – counter-screen for Mdm2/MdmX inhibitors: full-length luciferase; shares compounds with Mdm2 MdmX PPI; SaOS-2 full-length luciferase counterscreen, luminescence; inhibition, % at 8 µM; 6,200 tested, 77% active;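 active means mean inhibition at 8 µM reaching about 37%, which flags the compound as non-specific, limit read from the data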;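 further: p53-null SaOS-2 cells with luciferase driven by a doxycycline-inducible promoter; compound on cells about two nights before reading with doxycycline added after day one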
A number is an active result; 0 = inactive; ? = inconclusive; - = no result shown.

SMILES	Beta apoptosis	T cruzi repl	XBP1 UPR activ	CSC inhib	UPR CHOP act	Mdm2 MdmX PPI	UPR XBP1 confirm	others
COc1cc(C(=O)N/N=C/c2ccsc2C)cc(OC)c1OC	0	0	30.4	75.6	0	76.7	0	Mdm2-MdmX conf=66.6;FLuc counter=89.2
COc1ccc(CC(=O)Nc2nc(-c3cccnc3)cs2)cc1	0	0	0	0	0	0	-
COC(=O)c1c(C)[nH]c(C(=O)C(C)OC(=O)c2cnc(C)cn2)c1C (stereo not drawn)	0	-	0	-	0	0	-
Cn1cc(/C=C(\C#N)C(=O)Nc2cccc([N+](=O)[O-])c2)c2ccccc21	0	0	78.7	0	0	65.6	72.9	Mdm2-MdmX conf=0
COc1ccc(NC(=S)NC(=O)/C=C/c2ccco2)cc1	0	0	0	0	0	0	-
COc1ccc(OC(C)C(=O)Nc2ccc([N+](=O)[O-])cc2)cc1 (stereo not drawn)	0	0	0	0	0	0	-
Brc1ccc(/C=N/Nc2nc3ccccc3o2)cc1	0	0	0	0	0	0	-
COC(=O)C(=Cc1ccc(OCc2ccc([N+](=O)[O-])cc2)c(OC)c1)C(=O)OC	0	0	0	-	334	92	-	CHOP UPR conf=106;Mdm2-MdmX conf=0
CCn1c(C(=O)N2CCC(C(=O)NCc3ccc(OC)cc3)CC2)cc2sccc21	-	0	0	0	0	0	-
CC(CNS(=O)(=O)c1ccccc1)(c1ccccc1)N1CCCCC1 (stereo not drawn)	0	0	0	0	0	0	-
Cc1ccc(NC(=O)/C(C#N)=C/c2cn(CC(=O)NCc3ccco3)c3ccccc23)cc1C	0	0	235	0	124	68	0	CHOP UPR conf=0;Mdm2-MdmX conf=50;FLuc counter=75
CC1(C)CC(=O)C(C=Nc2ccc(C(=O)c3ccccc3)cc2N=CC2=C(O)CC(C)(C)CC2=O)=C(O)C1	-	0	179.9	0	0	0	267.9
CC1(C)Cc2c(sc(NC(=O)COc3cccc4ccccc34)c2C#N)C(C)(C)N1	0	0	0	0	54	98	-	CHOP UPR conf=0;Mdm2-MdmX conf=100;FLuc counter=51
CCOC(=O)c1c(C)nc2sc3c(=O)n(-c4ccc(C(C)=O)cc4)cnc3c2c1-c1ccc(Cl)cc1	0	0	0	0	0	0	-
O=C1CCN(S(=O)(=O)c2ccccc2)CCN1CCOCc1cccc(F)c1	0	0	0	0	0	0	-
CC(NS(=O)(=O)/C=C/c1ccccc1)C(=O)NCCc1ccc(S(N)(=O)=O)cc1 (stereo not drawn)	0	0	0	0	0	0	-
COc1ccc(/C=C/C(=O)c2ccc([N+](=O)[O-])o2)cc1OC	112	0	0	78	82	96	-	CHOP UPR conf=0;Mdm2-MdmX conf=93;FLuc counter=57
Cc1ccc(Sc2c([N+](=O)[O-])c(=O)n(C)c3ccccc23)cc1	0	0	0	118	101	51	-	CHOP UPR conf=99;Mdm2-MdmX conf=0
COc1ccc(N2CCN(Cc3cc(=O)oc4cc(-c5ccccc5)c(O)cc34)CC2)cc1	0	0	107	0	116	89	78	CHOP UPR conf=83;Mdm2-MdmX conf=59;FLuc counter=0
COc1ccc2c(c1)NC(c1cc(Cl)cc(Cl)c1O)c1cccn1-2 (stereo not drawn)	-	-	49	-	0	81	57	Mdm2-MdmX conf=0
CCOC(=O)/C(=C\c1ccccc1)C(=O)c1cc(C(C)=O)c(Nc2ccccc2)s1	98	55	60	76	139	97	41	CHOP UPR conf=191;Mdm2-MdmX conf=93;FLuc counter=45
Cc1ccc(NC(=O)Cn2ncc(Cl)c(Cl)c2=O)cc1S(=O)(=O)N1CCCCC1	0	-	0	-	88	100	-	CHOP UPR conf=57;Mdm2-MdmX conf=85;FLuc counter=54
Cc1cc(C)cc(NC(=O)/C(C#N)=C/c2cn(CC(=O)NCc3ccco3)c3ccccc23)c1	101	0	152	0	276	95	295	CHOP UPR conf=44;Mdm2-MdmX conf=0
CCOC(=O)/C(=N/Nc1ccc(Cl)cc1)S(=O)(=O)c1ccc(Cl)cc1	0	0	0	0	0	0	-
O=[N+]([O-])c1ccc(O)c(Nc2ncnc3ccc(Br)cc23)c1	0	0	0	0	0	0	-
SMILES	Beta apoptosis	T cruzi repl	XBP1 UPR activ	CSC inhib	UPR CHOP act	Mdm2 MdmX PPI	UPR XBP1 confirm	others
CCOc1cc(CNn2cnnc2SCC(=O)NC(C)(C)C)ccc1OCC(=O)NC(C)(C)C	0	0	0	0	0	0	-
O=C(c1ccc(Br)cc1)C(CN1CCOCC1)c1ccccc1 (stereo not drawn)	0	0	0	0	105	91	-	CHOP UPR conf=137;Mdm2-MdmX conf=56;FLuc counter=0
CC(C)(CN1CCN(Cc2ccccc2)CC1)NS(=O)(=O)c1ccc(Cl)cc1	0	0	0	0	0	0	-
COc1ccc(C(=O)Cn2c(C(=O)/C=C/c3ccccc3)nc3ccccc32)cc1	0	0	0	0	314	72	-	CHOP UPR conf=348;Mdm2-MdmX conf=46;FLuc counter=61
O=C(O)/C=C/C(=O)c1ccc2c(c1)CCc1ccccc1-2	0	0	0	0	126	67	-	CHOP UPR conf=0;Mdm2-MdmX conf=0
CCCc1nc2ccc(N)cc2c(=O)n1Cc1ccccc1Cl	0	0	0	0	0	0	-
Cc1ccc(C)c(NC(=O)/C(C#N)=C/c2cn(CC(=O)NCc3ccco3)c3ccccc23)c1	95	0	224	82	111	92	0	CHOP UPR conf=51;Mdm2-MdmX conf=78;FLuc counter=89
Cc1ccc(NC(=O)CSc2ccccc2NC(=O)c2cccc(Cl)c2)cc1Cl	0	0	36	0	0	0	0
CCOC(=O)C1=C(C)N=C2c3ccccc3C(=O)C2C1c1ccc(C)cc1 (stereo not drawn)	-	0	32.2	0	0	0	28.2
C[C@@H]1CN([C@H](C)CO)C(=O)Cc2cc(NS(=O)(=O)c3ccc(Cl)cc3)ccc2O[C@H]1CN(C)Cc1ccc(C(F)(F)F)cc1	0	-	48	105	0	90	0	Mdm2-MdmX conf=62;FLuc counter=55
CCOC(=O)Cn1c2c(c(=N)c3ccccc31)CCC2	0	0	0	0	0	0	-
O=C1CN(C(=O)COC(=O)CCSc2ccccc2Cl)c2ccccc2N1	0	0	0	0	0	0	-
O=C(CCl)Nc1ccc(-c2ccccc2)cc1	0	61	0	0	43	96	-	CHOP UPR conf=47;Mdm2-MdmX conf=99;FLuc counter=50
CC1=NOC(=O)/C1=C\c1ccc(-c2ccc(Cl)cc2Cl)o1	-	0	0	-	106	64	-	CHOP UPR conf=110;Mdm2-MdmX conf=0
Cc1nnc(SCC(=O)N2CCC(C(N)=O)CC2)s1	0	0	0	0	0	0	-
O=C(/C=C\c1cn(-c2ccccc2)nc1-c1ccccc1)Nc1nccs1	0	0	106	0	51	84	113	CHOP UPR conf=0;Mdm2-MdmX conf=81;FLuc counter=0
